From publication PMC7616001 (Journal of medicinal chemistry, 2022)
Like-named read-outs stand apart in the source and are kept apart here.

Key:
Cyclic voltammetry = type: physicochemical; settings: acetonitrile, 0.1 M NEt4BF4
ROS level in HeLa cells = experiment: H2DCF-DA intracellular ROS assay; type: cell-based, human; settings: 10 μM, 1-8 h
Summary of the method: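 HeLa plated at 10 × 10^3 per well, grown overnight, then exposed to 10 μM test compound for 1, 2, 4 or 8 h. Washed with PBS and loaded with 10 μM H2DCF‑DA for 30 min. Washed again, phenol red‑free DMEM added, fluorescence read immediately. Three biological replicates.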

HeLa [1] = settings: read-out: IC50 HeLa; 72 h continuous exposure, MTT assay; cited from earlier work
A2780 [2] = settings: cited from earlier work
[3] = cited from earlier work
HeLa [4] = experiment: MTT assay, 72 h continuous exposure, HeLa cells; type: cell-based, human; settings: read-out: IC50 HeLa; 72 h continuous exposure, MTT assay
Summary of the method: (§1)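 Ovarian lines grown in RPMI with 10% FBS and 1% penicillin/streptomycin; A2780Cis kept on 2 μM cisplatin 3 days each week. HeLa grown in DMEM with the same supplements. 3 × 10^3 cells/well, overnight, then serial dilutions of DMSO stocks (final DMSO ≤0.1%); cisplatin stock in PBS. 72 h continuous exposure, MTT 0.5 mg/mL 3 h, formazan in DMSO, A570 normalised to untreated. IC50 from curves; ≥3 independent experiments.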

A2780 [5] = experiment: MTT assay, 72 h continuous exposure, A2780 cells; type: cell-based, human; settings: read-out: IC50 A2780; 72 h continuous exposure, MTT assay
Summary of the method: as §1

A2780cis [6] = experiment: MTT assay, 72 h continuous exposure, cisplatin-resistant A2780Cis cells; type: cell-based, human; settings: read-out: IC50 A2780cis; 72 h continuous exposure, MTT assay
Summary of the method: as §1

HeLa [7] = experiment: 72 h crystal violet; type: cell-based, human; settings: HeLa and A2780, 72 h
Summary of the method: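 Seeding and dosing as for MTT: 3 × 10^3 cells/well, overnight, final DMSO ≤0.1%, 72 h exposure. Wells washed with PBS and fixed in 4% paraformaldehyde for 15 min. Crystal violet stained, dried, dissolved in 96% ethanol and A570 read. IC50 derived from dose–response curves.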

HeLa cells [8] = experiment: Intracellular distribution between nucleus and cytoplasm, ICP-MS; type: cell-based, human; settings: 10 μM, 24 h exposure
Summary of the method: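 5 × 10^6 HeLa per 100 mm plate, grown overnight. Exposed 24 h to 10 μM test compound, with 10 μM cisplatin as comparator. PBS‑washed, trypsinised, counted. Nuclear and cytoplasmic fractions isolated with a commercial kit. Protein measured by BCA assay, metal by ICP‑MS. Three experiments of ≥3 replicates.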

HeLa cells [9] = experiment: Annexin-V/PI dual staining flow cytometry; type: cell-based, human; settings: 10 μM (0.7 × IC50/24h)
[10] = system: PARP, p53, cleaved caspase 3 in HeLa cells; experiment: Western blot of apoptosis-related marker proteins; type: cell-based, human; settings: 24 h, cisplatin 10 μM, 1 at 1/4 × IC50 to IC50
Summary of the method: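 ~2 million HeLa per 60 mm dish, grown to 80–90% confluency, treated 24 h at 10, 20 or 40 μM. Lysed in RIPA buffer with protease inhibitors. Membranes blocked with 2% skim milk in 0.1% Tween 20 for 30 min. Primary antibody 1:1000 overnight at 4 °C; HRP secondary antibody.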

[11] = system: MEF-Bax/Bak^+/+ and MEF-Bax/Bak^−/− cell lines; experiment: Cytotoxicity in MEF-Bax/Bak+/+ versus MEF-Bax/Bak−/− cells; type: cell-based, murine
A2780cis [12] = settings: A2780Cis versus wild-type A2780; cited from earlier work
[13] = read-out: IC50 in A2780 cells, reported antitumor activities

For `O=C(CC(=O)C(F)(F)F)[c-]1cccc1.[Fe+2].c1cc[cH-]c1` [Compound L1, 4,4,4-trifluoro-1-ferrocenylbutane-1,3-dione], the “oxidation potential (vs Fc^+/0)” value (Cyclic voltammetry) is listed as 287 mV, the “intracellular ROS level (H2DCF-DA)” value (ROS level in HeLa cells) is listed as “unable to elevate the level of intracellular ROS” and the IC50 (HeLa [1]) is listed as 23 µM. For the same compound, the IC50 (A2780 [2]; read-out: IC50 A2780, 72 h, MTT assay) was 11.4 ± 2 µM and the pKa [3] was 6.5.

Compound `N.N.[Cl][Pt][Cl]` [cisplatin, reference compound] has an IC50 (HeLa [4]) of 3 ± 0.1 µM, an IC50 (A2780 [5]) of 0.8 ± 0.1 µM and an IC50 (A2780cis [6]) of 6.7 ± 0.1 µM. For the same compound, the “IC50 from CV assay compared to IC50 from MTT assay” value (HeLa [7]) was “comparable”, the “metal content in nuclear fraction relative to cytoplasmic fraction” value (HeLa cells [8]) was “equally distributed between the cytoplasm and nucleus” and the “AV^+/PI^− cells (early apoptosis)” value (HeLa cells [9]) was 13.4%. The “apoptosis markers (PARP cleavage, p53, cleaved caspase 3)” value [10] was “cleavage of PARP and sharp upregulation of P53 and cleaved caspase 3”, the “IC50 in MEF-Bax/Bak^−/− compared to MEF-Bax/Bak^+/+ cells” value [11] was 2.5 fold and the “resistance factor, RF” value (A2780cis [12]) was 9.7.

`O=C1[O][Pt]2([NH][C@@H]3CCCC[C@H]3[NH]2)[O]C1=O` [oxaliplatin, reference compound] showed an IC50 (HeLa [4]) of 2.1 ± 0.3 µM.

In the case of “[Ru(η^6-arene)(PTA)-(4,4,4-trifluoro-1-(4-chlorophenyl)-1,3-butanedionato)]”, the IC50 (A2780 [2]; [13]) is listed as 34.8 µM.

For [Ru(η^6-arene)Cl(curcuminato)], the IC50 (A2780 [2]; [13]) is listed as 23.4 µM.
